Assays:
Assay type in all cases: in vivo
[1] = test system: carrageenan induced rat paw edema; assay: Carrageenan induced rat paw edema method; conditions: dose mg/Kg b.w.: Std (Aspirin) 200, 4a-4d 100, 4e 200, 4f 75
Method in brief: (§1)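 Animals given test compound or standard were compared with a control group of animals. Significance of the differences between treatment and control was assessed by Student's t test.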

[2] = test system: radiant heat induced rat tail flick; assay: Radiant heat induced rat tail flick method; conditions: dose mg/Kg b.w.: Std (Aspirin) 200, 4a-4d 100, 4e 200, 4f 75
Method in brief: as §1

ulcers = assay: Ulcerogenic activity, arbitrary scoring of ulcer severity; conditions: dose mg/Kg b.w.: Std (Aspirin) 200, 4a-4d 100, 4e 200, 4f 75
adrenal gland weight = assay: Adrenal weight change method; conditions: suppression of adrenal gland weight; dose mg/Kg b.w.: Std (Aspirin) 200, 4a-4d 100, 4e 200, 4f 75
Method in brief: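 Adrenal weight change was one of the anti-inflammatory methods. Treated groups were compared with a control group of animals by Student's t test and marked significant or non-significant.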

Compound: CC(=O)Oc1ccccc1C(=O)O [Aspirin]
- Antiinflammatory activity Percentage inhibition Carrageenan method 1 h ([1]; after 1 h): 54.84%
- Antiinflammatory activity Percentage inhibition Carrageenan method 3 h ([1]; after 3 h): 55.05%
- Antiinflammatory activity Percentage inhibition Carrageenan method 5 h ([1]; after 5 h): 73.81%
- Analgesic activity percent protection Rat tail flicK method [2]: 49.39%
- Ulcer index (ulcers): 43.33
- Antiinflammatory activity Percentage inhibition Adrenal weight method (adrenal gland weight): 50.13%

Source: publication PMC3425077 (Indian Journal of Pharmaceutical Sciences, 2011)
